Converted amounts (≈) assume the structure as drawn.
Legend:
Type in all cases: functional
[1] = test system: Staphylococcus; assay: Antibacterial activity against coagulase negative Staphylococcus after 18 to 24 hrs by agar dilution method
Method in brief: (§1)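 Agar dilution on test agar holding serial twofold dilutions of compound. Overnight tryptosoy broth cultures were diluted in the same broth to about 10⁶ cells/mL and spotted with an inoculating device. Plates were incubated at 37 °C for 18–20 h.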

[2] = test system: Streptococcus agalactiae; assay: Antibacterial activity against Streptococcus agalactiae 32 after 18 to 24 hrs by agar dilution method
Method in brief: (§2)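 MICs were determined by agar dilution on test agar. An overnight tryptosoy broth culture was diluted in the same broth to about 10⁶ cells/mL and spotted with an inoculating device onto agar containing serial twofold dilutions of compound. Plates were incubated at 37 °C for 18–20 h, and the MIC was the lowest concentration with no visible growth.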

[3] = test system: Streptococcus pneumoniae; assay: Antibacterial activity against Streptococcus pneumoniae 0025 after 18 to 24 hrs by agar dilution method; method in brief: as §2
[4] = test system: Streptococcus pyogenes; assay: Antibacterial activity against Streptococcus pyogenes 9889 after 18 to 24 hrs by agar dilution method; method in brief: as §1
[5] = test system: Citrobacter freundii; assay: Antibacterial activity against Citrobacter freundii 323 after 18 to 24 hrs by agar dilution method; method in brief: as §2
[6] = test system: Enterococcus faecalis; assay: Antibacterial activity against Enterococcus faecalis 2347 after 18 to 24 hrs by agar dilution method; method in brief: as §2
[7] = test system: Klebsiella pneumoniae; assay: Antibacterial activity against Klebsiella pneumoniae 523 after 18 to 24 hrs by agar dilution method; method in brief: as §2
[8] = test system: Escherichia coli; assay: Antibacterial activity against Escherichia coli 04 after 18 to 24 hrs by agar dilution method; method in brief: as §2
[9] = test system: Serratia marcescens; assay: Antibacterial activity against Serratia marcescens 3349 after 18 to 24 hrs by agar dilution method; method in brief: as §2
[10] = test system: Pseudomonas aeruginosa; assay: Antibacterial activity against Pseudomonas aeruginosa 5455 after 18 to 24 hrs by agar dilution method; method in brief: as §2
[11] = test system: Staphylococcus aureus; assay: Antibacterial activity against Staphylococcus aureus 1218 after 18 to 24 hrs by agar dilution method; method in brief: as §2
[12] = test system: Haemophilus influenzae; assay: Antibacterial activity against Haemophilus influenzae 1210 after 18 to 24 hrs by agar dilution method; method in brief: as §2
[13] = test system: Enterobacter cloacae; assay: Antibacterial activity against Enterobacter cloacae 34 after 18 to 24 hrs by agar dilution method; method in brief: as §2
[14] = test system: Acinetobacter baumannii; assay: Antibacterial activity against Acinetobacter baumannii 2289 after 18 to 24 hrs by agar dilution method; method in brief: as §2

MIC [1]: 0.098 µg/mL (≈ 0.183 µM) | MIC [2]: 0.02 µg/mL (≈ 0.0373 µM) | MIC [3]: 0.025 µg/mL (≈ 0.0466 µM) | MIC [4]: 0.02 µg/mL (≈ 0.0373 µM) | MIC [5]: 0.781 µg/mL (≈ 1.46 µM) | MIC [6]: 3.12 µg/mL (≈ 5.81 µM) | MIC [7]: 0.781 µg/mL (≈ 1.46 µM) | MIC [8]: 0.195 µg/mL (≈ 0.363 µM) | MIC [9]: 6.25 µg/mL (≈ 11.6 µM) | MIC [10]: 100 µg/mL (≈ 186 µM) | MIC [11]: 3.12 µg/mL (≈ 5.81 µM) | MIC [12]: 12.5 µg/mL (≈ 23.3 µM) | MIC [13]: 0.781 µg/mL (≈ 1.46 µM) | MIC [14]: 50 µg/mL (≈ 93.2 µM)
SMILES: C[C@@H](O)C1C(=O)N2C(C(=O)O)=C(S[C@@H]3CN[C@H](CN4CCN(Cc5ccccc5)S4(=O)=O)C3)[C@H](C)C12 (some centres undefined)
